Assay results taken from ChEMBL document CHEMBL1137561 (J Med Chem, 2007).

Tests used:
[1] = system: Human immunodeficiency virus 1; assay: Antiviral activity against HIV1 with reverse transcriptase K103N mutation in MT4 cells assessed as inhibition of viral induced cytopathic effect by MTT method; assay type: functional, organism-based; settings: Human immunodeficiency virus 1, MT4
Procedure, shortened: (§1)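 MT-4 cells infected with the HIV-1 NNRTI-resistant mutant strain. Viable cells scored at day 5 post-infection by the MTT tetrazolium colorimetric method. […] Values are means ± SD from at least two experiments.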

[2] = system: Human immunodeficiency virus 1; assay: Antiviral activity against HIV1 with reverse transcriptase Y181C mutation in MT4 cells assessed as inhibition of viral induced cytopathic effect by MTT method; assay type: functional, organism-based; settings: Human immunodeficiency virus 1, MT4; procedure, shortened: as §1
[3] = system: Human immunodeficiency virus 1; assay: Antiviral activity against HIV1 with reverse transcriptase Y188L mutation in MT4 cells assessed as inhibition of viral induced cytopathic effect by MTT method; assay type: functional, organism-based; settings: Human immunodeficiency virus 1, MT4
Procedure, shortened: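 MT-4 cells infected with the HIV-1 NNRTI-resistant mutant strain. Viable cells scored at day 5 post-infection by the MTT tetrazolium colorimetric method. Values are means ± SD from at least two experiments.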

[4] = Cytotoxicity against MT4 cells after 4 days by MTT method; assay type: cell-based; settings: human
Procedure, shortened: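 Mock-infected (noninfected) MT-4 cells, run in parallel with the antiviral test. Viable cells read by the MTT tetrazolium colorimetric method. […] Means ± SD from at least two experiments. The top concentration was limited where compounds precipitated in the culture medium.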

[5] = Selectivity index, ratio of CC50 for MT4 cells to EC50 for HIV1 NL43 infected MT4 cells; assay type: functional
[6] = system: Human immunodeficiency virus 1; assay: Antiviral activity against HIV1 with reverse transcriptase IRLL98 mutation in MT4 cells assessed as inhibition of viral induced cytopathic effect by MTT method; assay type: functional, organism-based
[7] = biological target: Human immunodeficiency virus type 1 reverse transcriptase (Human immunodeficiency virus 1, UniProt Q72547); assay: Inhibition of wild type HIV1 3B reverse transcriptase
[8] = biological target: Human immunodeficiency virus type 1 reverse transcriptase (Human immunodeficiency virus 1, UniProt Q72547, K103N); assay: Inhibition of HIV1 reverse transcriptase K103N mutant
[9] = biological target: Human immunodeficiency virus type 1 reverse transcriptase (Human immunodeficiency virus 1, UniProt Q72547, L100I); assay: Inhibition of HIV1 reverse transcriptase L100I mutant
[10] = biological target: Human immunodeficiency virus type 1 reverse transcriptase (Human immunodeficiency virus 1, UniProt Q72547, V106A); assay: Inhibition of HIV1 reverse transcriptase V106A mutant
[11] = biological target: Human immunodeficiency virus type 1 reverse transcriptase (Human immunodeficiency virus 1, UniProt Q72547, V179D); assay: Inhibition of HIV1 reverse transcriptase V179D mutant
[12] = Inhibition of HIV1 reverse transcriptase Y1811 mutant; set-up: species or system Human immunodeficiency virus 1
Procedure, shortened: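 Recombinant HIV-1 RT Y181I mutant, purified to >95%, 10 min preincubation with inhibitor. Radioactive nucleotide incorporation into poly(rA)/oligo(dT) 10:1 was followed at varied nucleotide substrate levels, sampling every 2 min for initial velocities. Inhibitor spanned 0.2–5 Ki. Ki came from Lineweaver-Burk and Dixon plots. Means ± SD of at least three experiments.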

[13] = biological target: Human immunodeficiency virus type 1 reverse transcriptase (Human immunodeficiency virus 1, UniProt Q72547, Y188L); assay: Inhibition of HIV1 reverse transcriptase Y188L mutant
[14] = system: Human immunodeficiency virus 1; assay: Resistance index, ratio of Ki for HIV1 reverse transcriptase Y181I mutant to Ki for wild type HIV1 3B reverse transcriptase
Procedure, shortened: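 Initial velocities came from radioactive nucleotide incorporation into poly(rA)/oligo(dT) 10:1, sampled every 2 min. Inhibitor spanned 0.2–5 Ki, with Lineweaver-Burk and Dixon plots. Fold-resistance is Ki mutant / Ki wild type.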

[15] = Resistance index, Ratio of EC50 for drug-resistant HIV1 with RT K103N mutation in MT4 cells to EC50 for HIV1 NL43 in MT4 cells
[16] = Resistance index, Ratio of EC50 for drug-resistant HIV1 with RT Y181C mutation in MT4 cells to EC50 for HIV1 NL43 in MT4 cells
[17] = Resistance index, Ratio of EC50 for drug-resistant HIV1 with RT Y188L mutation in MT4 cells to EC50 for HIV1 NL43 in MT4 cells
[18] = Resistance index, Ratio of EC50 for drug-resistant HIV1 with RT IRLL98 mutation in MT4 cells to EC50 for HIV1 NL43 in MT4 cells
[19] = system: Human immunodeficiency virus 1; assay: Antiviral activity against HIV1 NL43 in MT4 cells assessed as inhibition of viral induced cytopathic effect after 5 days by MTT method; settings: Human immunodeficiency virus 1, NL43, MT4, 120 h
[20] = system: Human immunodeficiency virus 1; assay: Antiviral activity against HIV1 NL43 in MT4 cells assessed as inhibition of viral induced cytopathic effect after 4 days by MTT method; assay type: functional, organism-based
[21] = Human immunodeficiency virus 1, MT4

| Compound | EC50 [1] [nM] | EC50 [2] [nM] | EC50 [3] [nM] | CC50 at 96 h [4] [nM] | Ratio CC50/EC50 [5] | EC50 [6, 21] [nM] | Ki [7] [nM] | Ki [8] [nM] | Ki [9] [nM] | Ki [10] [nM] | Ki [11] [nM] | Ki [12] [nM] | Ki [13] [nM] | Ratio Ki [14] | Ratio EC50 [15] | Ratio EC50 [16] | Ratio EC50 [17] | Ratio EC50 [18] | EC50 [19] [nM] | also measured |
| --- | --- | --- | --- | --- | --- | --- | --- | --- | --- | --- | --- | --- | --- | --- | --- | --- | --- | --- | --- | --- |
| Cc1c(C(C)c2c(F)cccc2F)nc(N(C)C)[nH]c1=O (stereo unspecified) | 50 | 14 | 50 | > 17000 | >56667 | 5 | 100 | 500 | 1000 | 100 | 2000 | 4000 | 500 | 40 | 167 | 47 | 167 | 17 | 0.3 |  |
| CCN(C)c1nc(C(C)c2c(F)cccc2F)c(C)c(=O)[nH]1 (stereo unspecified) | 20 | 2 | 30 | 81000 | 270000 | 3 | 40 | 500 | 2500 | 20 | 20 | 10000 | 4000 | 250 | 67 | 7 | 100 | 10 | 0.3 |  |
| Cc1c(C(C)c2c(F)cccc2F)nc(N2CCSCC2)[nH]c1=O (stereo unspecified) | 1240 | 30 | 860 | > 71000 | >23667 |  | 60 | 10000 | 5000 | 30 | 20 | > 20000 | 4000 |  | 413 | 10 | 287 | 20 |  | EC50 [20]: 3 nM; EC50 ([6]; mt4): 60 nM |
